# Rows were chosen to be rich in hits. Some 2.7% of all compounds tested hit in one or more screens of this group.
# RAM network inh = blocks the yeast RAM network | S. cerevisiae dse1pr::URA3 reporter, 5-FOA growth OD615, 2 d; analog-sensitive cbk1-as2 kinase mutant strain | inhibition, % at 50 µM | 1.8% of 190,000 active | AID 868;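 active = inhibition above a set limit, 3 SD over mean compound inhibition, cut at about 8.4% in these data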;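 note: 0% = DMSO-only wells with no growth and 100% = 10 µM 1-NA-PP1 full growth; inhibition rescues growth on 5-FOA so higher OD means more RAM inhibition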
# Yeast life ext = yeast lifespan extension; inhibition of the nicotinamide effect, % at 10 µM; 0.68% of 130,000 active; S. cerevisiae growth with nicotinamide, OD615; deaD strain in restrictive glucose medium;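 active = inhibition above a set limit, placed 3 SD over the median of all compounds, cut at about 26% in these data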;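 note: 0% = nicotinamide-treated wells and 100% = cells grown without nicotinamide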
#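 Test system: DeaD-strain S. cerevisiae / Buffer or medium: restrictive glucose medium / Also added: nicotinamide 1.5 mM / Doses: one concentration, 10 µM, DMSO 0.25% / Schedule: 48 h at 30 °C / Signal: OD615 measurement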
# sdo1 growth = compounds rescuing growth of sdo1-depleted yeast, bone marrow failure model | 0.21% of 140,000 active | z-score at 10 µM | S. cerevisiae sdo1-depleted JHY4D growth rescue, OD600 30 h; active compounds read high; pdr5 snq2 efflux-pump mutant strain;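 active = z-score above 3 at both the 24 hr and the 30 hr optical density reads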;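 note: z-score against mean and SD of all compound wells on the same plate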
# BB579 growth dn = yeast BB579 growth reduction in restrictive medium. inhibition, % at 10 µM. S. cerevisiae BB579 growth, OD615, 48 h. 0.51% of 140,000 active;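 active = inhibition above a set limit, 3 SD over the mean compound inhibition, cut at about 44% in these data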
#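 Material: Saccharomyces cerevisiae DeaD strain BB579, replicative lifespan model yeast; buffer or medium: CSMM-D restrictive synthetic medium containing dextrose (glucose); compound: 10 µM single dose, DMSO 0.25%; timing: 48 h compound exposure at 30 °C after 4 h preincubation; signal: turbidity as optical density at 615 nm; benchmarks: positive control amphotericin B 10 µg/mL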
# An asterisk follows results filed as active; . = no result shown.
SMILES,RAM network inh,Yeast life ext,sdo1 growth,BB579 growth dn
O=C(COc1ccccc1Cl)Nc1ccc(CN2CCCCC2)cc1,5,.,.,.
COc1ccc(/C=C/C(=O)Nc2cc(S(=O)(=O)N3CCOCC3)ccc2C)cc1OC,3,.,.,.
Cc1cc(C)c(S(=O)(=O)Nc2ccccc2C(=O)OCC(=O)NCc2ccccc2)c(C)c1,8.7*,.,.,.
COc1cc(OC)cc(C(=O)Nn2cc(C(=O)Nc3ccc(F)cc3F)c3ccccc3c2=O)c1,6,1,0.36,-64
CSCCC(NC(=O)c1ccc([N+](=O)[O-])cc1Cl)C(=O)OCC(=O)NCCCc1ccccc1 (stereo not drawn),9.5*,4,-0.7,-38
Cc1ccc(OCCN2CCN(CC(O)Cn3c4ccccc4c4ccccc43)CC2)cc1 (stereo not drawn),0,-4,-1.9,1
COc1ccc(O)c(-c2cc(-c3cccc(Br)c3)n[nH]2)c1,10*,-21,-0.41,9
O=C(CCCn1c(SCC(=O)c2ccc(Cl)cc2)nc2ccccc2c1=O)NCc1ccco1,8.5*,11,-0.51,-38
Cc1ccc(C(=O)NCC(=O)Nc2ccc(C)c(S(=O)(=O)Nc3ccc(Cl)cc3)c2)s1,6,.,.,.
Cc1ccc(S(=O)(=O)Nc2ccc(N3CCCCC3)cc2)cc1,1,.,.,.
Oc1ccc(N=Nc2nc(-c3ccccc3)c(-c3ccccc3)[nH]2)cc1,8.8*,-3,-1.5,-5
Cc1ccc(S(=O)(=O)N2CCC(=O)N(C(COCc3ccc(C(F)(F)F)cc3)Cc3ccccc3)CC2)cc1 (stereo not drawn),10*,2,0.08,-32
CC(C)C[C@H](NC(=O)c1nc[nH]c1C(=O)NCCCCCNC(=O)OC(C)(C)C)C(=O)OCc1ccccc1,10*,.,.,.
CC(C)=C1C2C=CC1C(C(=O)Nc1cc(C)ccc1C)C2C(=O)O (stereo not drawn),1,2,-0.24,-29
Cc1ccc(S(=O)(=O)/N=C(/NC(=S)Nc2ccccc2)c2ccccc2)cc1,0,-24,-1.1,-2
Cc1ccc(C(C(=O)NCc2ccccc2)N(Cc2cccs2)C(=O)c2ccc3c(c2)OCCO3)cc1 (stereo not drawn),5,3,-1.2,-23
Cn1cccc1C(=O)NC(=O)CSc1cccc[n+]1[O-],0,-11,-0.39,95*
CNC(=O)C1CC(=O)N(CCCc2ccccc2)C(=Nc2ccccc2)S1 (stereo not drawn),9.0*,-5,0.48,-48
O=C(Nc1nc(-c2ccc3c(c2)OCCO3)cs1)C1CCCC1,0,.,.,.
CCOC(=O)C1(CCCc2ccccc2)CCN(Cc2cn(CC)nc2C)CC1,-1,.,.,.
COc1ccc(/C(O)=C/C(=O)C(=O)Nc2c(C)n(C)n(-c3ccccc3)c2=O)cc1,0,73*,0.71,-34
S=C(NCC1CCCO1)NC1CC1 (stereo not drawn),0,.,.,.
COc1cc(Cl)c(C)cc1NC(=O)c1cccc(OC)c1OC,10*,.,.,.
FC(F)(F)c1cccc(Sc2nc(-c3ccccc3)nnc2C(F)(F)F)c1,8.6*,-16,-1.2,-38
CCOc1nc(C)cc(C)c1S(=O)(=O)c1ccc(Cl)cc1,8.7*,.,.,.
SMILES,RAM network inh,Yeast life ext,sdo1 growth,BB579 growth dn
CCOc1ccc(C(=O)NC(=S)N(Cc2ccccc2)Cc2ccccc2)cc1,8.6*,-24,-0.42,-2
O=C(O)c1ccc(N2C(=O)/C(=C/C=C/c3ccccc3)SC2=S)cc1,1,.,.,.
CCN(CC)Cc1c(O)c(Cl)cc2c3c(c(=O)oc12)CCCC3,0,16,-0.23,-15
COc1ccc(NC(=O)N2CCN(S(C)(=O)=O)CC2)c(OC)c1,2,.,.,.
COc1ccc(C2=NOC(C(=O)Nc3ccc(C)cc3)C2)cc1OC (stereo not drawn),9.2*,-28,-0.33,-27
Cn1nc(C(F)(F)F)c(/C=N/OCc2c(Cl)cccc2Cl)c1Cl,0,-6,0.61,-11
CCCn1c(/N=C/c2c[nH]c3ccccc23)nc2ccccc21,0,-24,-1.9,-28
CCc1ccc(C(=O)/C=C/c2ccc([N+](=O)[O-])o2)cc1,2,46*,-2.5,-59
CSc1nc2ccc(NC(=O)c3ccc(Cl)s3)cc2s1,7,.,.,.
O=C(Oc1ccc(=O)n(-c2ccccc2)n1)c1ccc(Cl)cc1,-2,51*,-0.34,-34
CSc1ccc(S(=O)(=O)N(CC(=O)NN=C2CCN(C)CC2)c2ccc(C)cc2)cc1,-1,.,.,.
Cc1cccc2sc(NC(=O)C3=NN(c4ccccc4)C(=O)CC3)nc12,11*,6,-0.77,-21
COc1ccc(CCn2c(-c3ccc(C(C)(C)C)cc3)n[nH]c2=S)cc1OC,8.7*,.,.,.
O=C(Nc1ccc(Cl)cc1)Nc1cc(S(=O)(=O)N2CCOCC2)ccc1N1CCCC1,9.3*,8,0.55,-15
Cc1cc(C)n2nc(SC(C)C(=O)Nc3ccc(Cl)cn3)nc2n1 (stereo not drawn),4,.,.,.
COc1ccc(C(=O)C[n+]2cn(C(F)F)c3ccccc32)c(F)c1,2,.,.,.
COc1ccc(NC(=O)C2CCCN2S(=O)(=O)c2cccc3cccnc23)c(OC)c1 (stereo not drawn),0,-12,-2.9,98*
Cn1nccc1C(=O)OCC(=O)Nc1nc(-c2ccccc2)cs1,9.4*,-9,-0.91,-52
C/C(=N\NC(=O)CCc1ccccc1)C1C(=O)c2ccccc2C1=O,3,.,.,.
Cc1cccc(C)c1NC(=S)N1CCC(N(C)CC2CCCO2)CC1 (stereo not drawn),1,-6,0.62,-45
Cc1cc(N2CCOCC2)ccc1/C=C1\SC(=O)N(C(C)C)C1=O,11*,-13,-0.94,-15
N#Cc1nc(-c2cccc3ccccc23)oc1N1CCCCC1,2,-2,0.87,6
Nn1cc(-c2ccccc2)nc1SCC(=O)N1CCN(S(=O)(=O)c2ccc(Cl)cc2)CC1,9.8*,0,0.52,-11
Cc1ccc(-c2csc(C3=C(O)CN(NC(=O)c4ccc([N+](=O)[O-])cc4)C3=N)n2)cc1,8.6*,.,.,.
COc1cccc(OCCn2cccc2/C=C2/C(=N)N3OC(C)=CC3=NC2=O)c1,11*,.,.,.
SMILES,RAM network inh,Yeast life ext,sdo1 growth,BB579 growth dn
CCOc1ccccc1NC(=O)COC(=O)Cc1ccc(-c2ccccc2)cc1,3,2,0.47,-11
COc1ccc(/C=C/C(=O)c2ccccc2O)cc1,2,-3,-1.3,-15
N#Cc1cnc(N)c(Br)c1,1,.,.,.
Cc1[nH]n(-c2ccccc2)c(=O)c1C(c1cccc([N+](=O)[O-])c1)c1c(C)[nH]n(-c2ccccc2)c1=O,7,30*,-0.2,-31
COc1ccccc1NC(=O)C1=C(C)NC(SCC(=O)c2ccc(C)cc2)=C(C#N)C1c1ccco1 (stereo not drawn),8.8*,-7,0.29,-44
Oc1ccc(N=Nc2n[nH]c(-c3ccccc3)n2)cc1,1,-1,0.65,-3
O=C(/C=C/c1ccccc1)c1cc(Br)ccc(=O)c1O,0,-17,0.79,88*
CCN(CC)S(=O)(=O)c1cc(C(=O)Nc2ccncc2)ccc1Cl,2,-13,0.77,-22
CS(=O)(=O)N(C(=O)NC(=O)NC12CC3CC(CC(C3)C1)C2)C1CCCCC1,1,.,.,.
O=C(CNc1ccc(C(F)(F)F)cc1[N+](=O)[O-])OCC(=O)c1ccccc1,11*,-6,-0.09,-48
O=C(NC(Cc1ccccc1)C(=O)O)/C(=C/c1ccc([N+](=O)[O-])cc1)NC(=O)c1ccccc1Br (stereo not drawn),-1,.,.,.
Cc1ccc(C)c(CSc2ccc3nnc(-c4ccccn4)n3n2)c1,-2,.,.,.
COc1ccc2c(c1)C(C)CC(C)(C)N2C(=O)NC1CCCCC1 (stereo not drawn),2,27*,-0.4,-40
CCCCCC(=O)NC(=S)Nc1ccc(N2CCCCC2)c(Cl)c1,9.6*,2,0.39,-27
Cn1c(=O)cc(OCCCC(=O)NCc2ccccn2)c2ccccc21,0,-3,1.1,6
CCN(Cc1ccncc1)Cc1cn[nH]c1-c1cc(OC)c(OC)c(OC)c1,4,.,.,.

# Source: PubChem (several laboratories)
